Measurements taken from ChEMBL document CHEMBL1124822, “(8 beta)-6-methylergoline amide derivatives as serotonin antagonists: N1-substituent effects on vascular 5HT2 receptor activity” (J Med Chem, 1990).

Biological target: Serotonin 2 (5-HT2) receptor (Rattus norvegicus) (UniProt P30994+P08909+P14842)
Assay: Antagonistic activity against (5-hydroxytryptamine 2 receptor) serotonin-induced contractions in the rat jugular vein
Format: functional
Outline: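 Isolated jugular vein segments mounted on two L-shaped needles, one tied to a transducer, in organ baths with 10 mL modified Krebs bicarbonate solution; 1-2 h equilibration. Control cumulative serotonin contraction curves were recorded, then the antagonist was incubated 1 h and the curves repeated, one antagonist concentration per tissue. K_B = [B]/(dose ratio − 1), using serotonin ED50 ratios; reported as −log K_B.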

Chain of Serotonin 2 (5-HT2) receptor (Rattus norvegicus) (P08909 whole entry, looked up): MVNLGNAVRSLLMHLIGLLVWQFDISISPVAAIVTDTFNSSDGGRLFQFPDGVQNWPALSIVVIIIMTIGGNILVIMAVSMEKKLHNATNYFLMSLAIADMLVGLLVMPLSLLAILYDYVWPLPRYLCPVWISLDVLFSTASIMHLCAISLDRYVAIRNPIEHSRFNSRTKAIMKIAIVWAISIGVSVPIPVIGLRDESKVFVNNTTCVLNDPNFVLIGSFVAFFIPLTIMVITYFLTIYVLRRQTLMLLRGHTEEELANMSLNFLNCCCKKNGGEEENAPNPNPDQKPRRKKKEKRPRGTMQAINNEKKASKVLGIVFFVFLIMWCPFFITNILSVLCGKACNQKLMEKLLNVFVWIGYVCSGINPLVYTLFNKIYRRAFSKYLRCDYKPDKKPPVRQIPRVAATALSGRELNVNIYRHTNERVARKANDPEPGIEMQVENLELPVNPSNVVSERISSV
Chain of Serotonin 2 (5-HT2) receptor (Rattus norvegicus) (P14842 whole entry, looked up): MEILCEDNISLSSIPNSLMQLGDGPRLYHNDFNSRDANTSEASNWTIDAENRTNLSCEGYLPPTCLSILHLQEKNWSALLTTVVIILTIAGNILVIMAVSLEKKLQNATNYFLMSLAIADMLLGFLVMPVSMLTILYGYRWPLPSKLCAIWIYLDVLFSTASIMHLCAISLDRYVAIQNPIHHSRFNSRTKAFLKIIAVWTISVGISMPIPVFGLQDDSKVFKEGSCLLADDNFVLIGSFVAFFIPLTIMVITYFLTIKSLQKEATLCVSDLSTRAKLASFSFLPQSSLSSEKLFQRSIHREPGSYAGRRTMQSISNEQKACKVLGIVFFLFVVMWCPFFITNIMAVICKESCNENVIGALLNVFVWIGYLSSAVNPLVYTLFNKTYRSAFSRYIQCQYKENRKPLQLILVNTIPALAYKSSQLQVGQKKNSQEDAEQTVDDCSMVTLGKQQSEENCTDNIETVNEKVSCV
Chain of Serotonin 2 (5-HT2) receptor (Rattus norvegicus) (P30994 whole entry, looked up): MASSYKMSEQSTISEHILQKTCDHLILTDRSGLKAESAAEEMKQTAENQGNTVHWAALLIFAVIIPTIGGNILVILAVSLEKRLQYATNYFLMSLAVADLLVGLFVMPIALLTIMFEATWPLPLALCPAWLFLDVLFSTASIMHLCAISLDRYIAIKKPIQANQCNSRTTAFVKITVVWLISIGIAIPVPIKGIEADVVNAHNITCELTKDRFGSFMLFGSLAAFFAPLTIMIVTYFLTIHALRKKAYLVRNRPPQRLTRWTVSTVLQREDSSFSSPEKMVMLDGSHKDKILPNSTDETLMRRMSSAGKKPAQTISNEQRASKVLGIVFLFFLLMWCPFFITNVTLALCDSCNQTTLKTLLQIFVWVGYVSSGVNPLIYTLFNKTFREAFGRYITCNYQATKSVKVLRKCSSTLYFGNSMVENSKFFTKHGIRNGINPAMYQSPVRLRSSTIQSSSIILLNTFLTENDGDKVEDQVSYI

Row | Structure (SMILES) | -Log KB
1 | CN1C[C@H](C(=O)NC2CCCCC2)C[C@@H]2c3cccc4[nH]cc(c34)C[C@H]21 | 9.24
2 | CC(C)n1cc2c3c(cccc31)[C@H]1C[C@@H](C(=O)NC3CCCCC3)CN(C)[C@@H]1C2 | 9.67
3 | CCn1cc2c3c(cccc31)[C@H]1C[C@@H](C(N)=O)CN(C)[C@@H]1C2 | 8.44
4 | CCn1cc2c3c(cccc31)[C@H]1C[C@@H](C(=O)NC3CCCCC3)CN(C)[C@@H]1C2 | 9.25
5 | CN1C[C@H](c2nnnn2C2CCCCC2)C[C@@H]2c3cccc4[nH]cc(c34)C[C@H]21 | < 6.52
6 | COC1CCC(C(=O)N[C@@H]2C[C@@H]3c4cccc5c4c(cn5C)C[C@H]3N(C)C2)CC1 (stereo partly specified) | 8.71
7 | CN1C[C@H](c2nnnn2C2CCCCC2)C[C@@H]2c3cccc4c3c(cn4C)C[C@H]21 | < 7
8 | CC(C)n1cc2c3c(cccc31)[C@H]1C[C@@H](CC(=O)NC3CCCCC3)CN(C)[C@@H]1C2 | 8.88
9 | CN1C[C@H](C(=O)NC2CCCCC2)C[C@@H]2c3cccc4c3c(cn4C3CCCC3)C[C@H]21 | < 7
10 | CC(C)Cn1cc2c3c(cccc31)[C@H]1C[C@@H](C(=O)NC3CCCC3)CN(C)[C@@H]1C2 | < 7
11 | CC(C)Cn1cc2c3c(cccc31)[C@H]1C[C@@H](C(=O)NC3CCCCC3)CN(C)[C@@H]1C2 | < 7
12 | CCC(CC)n1cc2c3c(cccc31)[C@H]1C[C@@H](C(=O)NC3CCCCC3)CN(C)[C@@H]1C2 | 7.8
13 | CC(C)n1cc2c3c(cccc31)[C@H]1C[C@@H](C(=O)NC3CCCC3)CN(C)[C@@H]1C2 | 10.3
14 | COC1CCC(C(=O)N[C@@H]2C[C@@H]3c4cccc5c4c(cn5C(C)C)C[C@H]3N(C)C2)CC1 (stereo partly specified) | 9.64
15 | CC(C)n1cc2c3c(cccc31)[C@H]1C[C@@H](C(N)=O)CN(C)[C@@H]1C2 | 8.7
16 | CN1C[C@H](C(=O)NC2CCCCC2)C[C@@H]2c3cccc4c3c(cn4Cc3ccccc3)C[C@H]21 | < 7

Row | Structure (SMILES) | -Log KB
17 | CCn1cc2c3c(cccc31)[C@H]1C[C@@H](C(=O)NC3CCCC3)CN(C)[C@@H]1C2 | 9.8
18 | CN1C[C@H](C(N)=O)C[C@@H]2c3cccc4c3c(cn4C)C[C@H]21 | 7.81
19 | CCCn1cc2c3c(cccc31)[C@H]1C[C@@H](C(=O)NC3CCCCC3)CN(C)[C@@H]1C2 | 8
20 | CN1C[C@H](C(=O)NC2CCCC2)C[C@@H]2c3cccc4[nH]cc(c34)C[C@H]21 | 8.87
21 | CC(C)n1cc2c3c(cccc31)[C@H]1C[C@@H](c3nnnn3C3CCCCC3)CN(C)[C@@H]1C2 | < 8
22 | CN1C[C@H](C(=O)NC2CCCC2)C[C@@H]2c3cccc4c3c(cn4C)C[C@H]21 | 9.23
23 | CCCCCCCCn1cc2c3c(cccc31)[C@H]1C[C@@H](C(=O)NC3CCCCC3)CN(C)[C@@H]1C2 | < 7
24 | CN1C[C@H](C(N)=O)C[C@@H]2c3cccc4[nH]cc(c34)C[C@H]21 | 7
25 | CCCCn1cc2c3c(cccc31)[C@H]1C[C@@H](C(=O)NC3CCCCC3)CN(C)[C@@H]1C2 | 7.5
26 | CN1C[C@H](C(=O)NC2CCCCC2)C[C@@H]2c3cccc4c3c(cn4C)C[C@H]21 | 9.7
27 | CCn1cc2c3c(cccc31)[C@H]1C[C@@H](NC(=O)C3CCC(OC)CC3)CN(C)[C@@H]1C2 (stereo partly specified) | 9.43
28 | C=CCn1cc2c3c(cccc31)[C@H]1C[C@@H](C(=O)NC3CCCCC3)CN(C)[C@@H]1C2 | 8.15
29 | CN1C[C@H](CC(=O)NC2CCCCC2)C[C@@H]2c3cccc4c3c(cn4C)C[C@H]21 | 8.97
30 | CN1C[C@H](CC(=O)NC2CCCCC2)C[C@@H]2c3cccc4[nH]cc(c34)C[C@H]21 | 8.05
31 | CCC(CC)n1cc2c3c(cccc31)[C@H]1C[C@@H](C(=O)NC3CCCC3)CN(C)[C@@H]1C2 | 7.3
